{"source": "BindingDB's records for doi:10.1021/jm701107h", "about": "(The Ohio State University, 2008)", "biological_target": "T1, Aromatase (Homo sapiens, UniProt P11511)", "T1 sequence (P11511 whole entry)": "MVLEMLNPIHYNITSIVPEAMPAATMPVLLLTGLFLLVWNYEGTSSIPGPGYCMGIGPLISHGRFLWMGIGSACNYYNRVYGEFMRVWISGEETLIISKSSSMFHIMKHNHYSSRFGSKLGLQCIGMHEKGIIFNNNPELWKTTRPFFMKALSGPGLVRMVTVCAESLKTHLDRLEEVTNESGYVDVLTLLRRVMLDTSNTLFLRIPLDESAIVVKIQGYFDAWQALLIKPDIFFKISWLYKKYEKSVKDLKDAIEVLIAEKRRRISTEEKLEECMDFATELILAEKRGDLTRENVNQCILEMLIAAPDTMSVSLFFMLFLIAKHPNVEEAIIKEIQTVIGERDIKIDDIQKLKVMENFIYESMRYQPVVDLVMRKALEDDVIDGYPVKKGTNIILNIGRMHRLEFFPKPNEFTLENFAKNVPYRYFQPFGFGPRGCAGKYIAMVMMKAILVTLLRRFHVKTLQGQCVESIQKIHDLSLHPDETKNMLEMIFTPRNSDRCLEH", "test": "Inhibition of aromatase in human SKBR3 cells by tritiated water release assay", "outline": "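Subconfluent SK-BR-3 cells were switched to defined DMEM/F12 (human albumin, transferrin, insulin) and treated 24 h at five concentrations in triplicate (0.1% DMSO vehicle). They were then incubated 3 h with 100 nM [1β-3H]-androstenedione. TCA-precipitated medium was chloroform-extracted and charcoal-treated, and 3H2O counted as pmol/h/10^6 cells, normalized by DNA assay. IC50 was taken from sigmoidal dose–response fits.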", "note": "pIC50: −log10 of the molar value.", "data": [{"smiles": "COc1cc([N+](=O)[O-])ccc1NS(C)(=O)=O", "note": "[N-(2-methoxy-4-nitrophenyl)methanesulfonamide]", "values": [{"measurement": "pIC50", "value": "< 4.60"}]}, {"smiles": "COc1cc([N+](=O)[O-])ccc1N(C)S(C)(=O)=O", "note": "[N-methyl-N-(2-methoxy-4-nitrophenyl)methanesulfonamide]", "values": [{"measurement": "pIC50", "value": "< 4.60"}]}]}
